What is called pEC50 is −log10 of the EC50, conventionally taken in molar units.

pEC50: −log10 of the molar value. Calls of active or inactive are those of the source. No cut-off for these calls is given here.

What all share (assay type): functional, cell-based
Experiment [1] is described as follows: (§1) Cytotoxicity against human 518A2 cells assessed as cell survival after 96 hrs by SRB assay. The conditions noted are these: 518A2, 96 h. The gist of the method:
(§2)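 Monolayers kept in RPMI 1640 with 10 % heat-inactivated FBS and penicillin/streptomycin, 37 °C, 5 % CO2. Exponentially growing cells seeded day 0 at densities avoiding confluence. After 24 h, serial dilutions 0-100 µM for 96 h, DMSO or DMF ≤0.5 % final. Fixed with 10 % TCA at 4 °C, stained 0.4 % SRB ~20 min, washed with 1 % acetic acid, dye dissolved in 10 mM Tris base, A570 read. Survival taken relative to untreated controls. EC50 fitted by two-parameter Hill equation, mean of three independent experiments each run in triplicate.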
For orientation: Sulforhodamine B stains cellular protein and so reports cell mass.

The test system of experiment [2] is MCF7. The experiment in a line: Cytotoxicity against human MCF7 cells assessed as cell survival after 96 hrs by SRB assay. The conditions noted are these: for pEC50: MCF7, 96 h. In outline: as §2
A further experiment has as its system HT-29. In words: Cytotoxicity against human HT-29 cells assessed as cell survival after 96 hrs by SRB assay. The conditions noted are these: for pEC50: HT-29, 96 h. The gist of the method:
as §2

Another experiment relates to 518A2. The description is as §1. In outline:
as §2

The subject of the next experiment is A549. In words: Cytotoxicity against human A549 cells assessed as cell survival after 96 hrs by SRB assay. Particulars: for pEC50: A549, 96 h. In outline: as §2
The subject of the next experiment is 8505C. In words: Cytotoxicity against human 8505C cells assessed as cell survival after 96 hrs by SRB assay. In outline:
as §2

The subject of experiment [3] is MCF7. In words: Cytotoxicity against human MCF7 cells assessed as inhibition of cell proliferation after 3 days by radioactive thymidine incorporation assay. Particulars: MCF7, 72 h.

`COC(=O)[C@]12CC[C@@H](C)[C@H](C)[C@H]1C1=CC[C@@H]3[C@@]4(C)CC[C@H](O)C(C)(C)[C@@H]4CC[C@@]3(C)[C@]1(C)CC2` [METHYL URSOLATE]: the pEC50 (in experiment [1]; in the experiment on MCF7 [2]; with HT-29) was under 4.52 throughout.

Consider `COC(=O)[C@]12CCC(C)(C)C[C@H]1C1=CC(=O)[C@@H]3[C@@]4(C)CCC(=O)C(C)(C)[C@@H]4CC[C@@]3(C)[C@]1(C)CC2`, for which the pEC50 in the experiment on MCF7 [2] was under 4.52.

In the case of `COC(=O)[C@]12CC[C@@H](C)[C@H](C)[C@H]1C1=CC[C@@H]3[C@@]4(C)CC(Br)(Br)C(=O)C(C)(C)[C@@H]4CC[C@@]3(C)[C@]1(C)CC2`, the result in the experiment on 518A2, in the experiment on MCF7 [2], in the experiment on HT-29, in the experiment with A549 and with 8505C was Active.

In the case of `COC(=O)[C@@]1(C)CC[C@]2(C)CC[C@]3(C)C(=CC(=O)[C@@H]4[C@@]5(C)CCC(=O)C(C)(C)[C@@H]5CC[C@]43C)[C@@H]2C1`, the pEC50 in experiment [1] was under 4.52; with MCF7 [2] it was 4.78; with HT-29 it was 4.57; in the experiment with A549 it was 4.58; in the experiment on 8505C it was 4.69.

`CC1(C)CC[C@]2(C(=O)O)CC[C@]3(C)C(=CC[C@@H]4[C@@]5(C)CC[C@H](O)C(C)(C)[C@@H]5CC[C@]43C)[C@@H]2C1` [OLEANOLIC_ACID]: the pEC50 (in experiment [1]; in the experiment on MCF7 [2]; in the experiment on HT-29; in the experiment with A549; in the experiment with 8505C) was under 4.52 throughout.

Regarding `COC(=O)[C@]12CC[C@@H](C)[C@H](C)[C@H]1C1=CC(=O)[C@@H]3[C@@]4(C)CC[C@H](O)C(C)(C)[C@@H]4CC[C@@]3(C)[C@]1(C)CC2`, the pEC50 (in experiment [1]; in the experiment on MCF7 [2]; in the experiment with HT-29) was under 4.52 in each case.

As for `COC(=O)[C@]12CCC(C)(C)C[C@H]1C1=CC(=O)[C@@H]3[C@@]4(C)CC[C@H](O)C(C)(C)[C@@H]4CC[C@@]3(C)[C@]1(C)CC2`, the pEC50 in experiment [1] is under 4.52; in the experiment on MCF7 [2] it was 4.54; with HT-29, 4.56.

`COC(=O)[C@]12CC[C@@H](C)[C@H](C)[C@H]1C1=CC[C@@H]3[C@@]4(C)C[C@H](C)C(=O)C(C)(C)[C@@H]4CC[C@@]3(C)[C@]1(C)CC2`: the result in the experiment on 518A2, with MCF7 [2], in the experiment with HT-29, with A549 and in the experiment on 8505C was inactive.

For `C=C1C[C@]2(C)[C@H]3CC=C4[C@@H]5CC(C)(C)CC[C@]5(C(=O)OC)CC[C@@]4(C)[C@]3(C)CC[C@H]2C(C)(C)C1=O`, the negative logarithm of the EC50 (pEC50) (in experiment [1]; in the experiment with MCF7 [2]; in the experiment on HT-29; with A549; with 8505C) was under 4.52 in each case.

Regarding `CC(=O)[C@@H]1CC[C@]2(C(=O)O)CC[C@]3(C)[C@H](CC[C@@H]4[C@@]5(C)CC[C@H](O)C(C)(C)[C@@H]5CC[C@]43C)[C@@H]12` [PLATANIC ACID], the pEC50 in experiment [1] was 5.82; with MCF7 [2], 5.81; with HT-29 it was 5.77; in the experiment with A549, 5.81; in the experiment on 8505C, 5.80.

Take `C=C1C[C@]2(C)[C@H]3CC=C4[C@@H]5[C@@H](C)[C@H](C)CC[C@]5(C(=O)OC)CC[C@@]4(C)[C@]3(C)CC[C@H]2C(C)(C)C1=O`: the pEC50 is 5.67 in experiment [1]; 5.35 in the experiment on MCF7 [2]; 5.87 with HT-29; 5.53 in the experiment with A549; 5.21 in the experiment on 8505C.

For the compound `COC(=O)[C@]12CC[C@@H](C)[C@H](C)[C@H]1C1=CC(=O)[C@@H]3[C@@]4(C)CCC(=O)C(C)(C)[C@@H]4CC[C@@]3(C)[C@]1(C)CC2`, the pEC50 in experiment [1] is 5.43; in the experiment with MCF7 [2] it was 5.37; with HT-29, 5.43; in the experiment with A549 it was 5.42; in the experiment on 8505C, 5.36.

For the compound `C[C@H]1[C@H](C)CC[C@]2(C(=O)O)CC[C@]3(C)C(=CC[C@@H]4[C@@]5(C)CC[C@H](O)C(C)(C)[C@@H]5CC[C@]43C)[C@H]12` [URSOLIC ACID], the pEC50 in experiment [1] is 4.83; with MCF7 [2], 4.90; with HT-29 it was 4.97; in the experiment on A549, 4.81; with 8505C it was 4.87.

`COC(=O)[C@]12CC[C@@H](C)[C@H](C)[C@H]1C1=CC(=O)[C@@H]3[C@@]4(C)CC(Br)(Br)C(=O)C(C)(C)[C@@H]4CC[C@@]3(C)[C@]1(C)CC2`: the outcome in the experiment on 518A2, in the experiment on MCF7 [2], with HT-29, with A549 and in the experiment with 8505C was Active.

As for `C=C1C[C@]2(C)[C@H]3C(=O)C=C4[C@@H]5C[C@@](C)(C(=O)OC)CC[C@]5(C)CC[C@@]4(C)[C@]3(C)CC[C@H]2C(C)(C)[C@H]1O`, the result with 518A2, in the experiment on MCF7 [2], in the experiment on HT-29, in the experiment with A549 and in the experiment on 8505C was inactive.

Consider `C=C1C[C@]2(C)[C@H]3C(=O)C=C4[C@@H]5CC(C)(C)CC[C@]5(C(=O)OC)CC[C@@]4(C)[C@]3(C)CC[C@H]2C(C)(C)C1=O`, for which the values for the pEC50 (in experiment [1]; with A549; with 8505C) were 4.78, 4.75 and 4.81, respectively.

Consider `CC1(C)[C@@H](O)CC[C@]2(C)[C@H]3C(=O)C=C4[C@@H]5C[C@@](C)(C(=O)O)CC[C@]5(C)CC[C@@]4(C)[C@]3(C)CC[C@@H]12` [ENOXOLONE], for which the pEC50 in experiment [1] is 4.08; in the experiment with MCF7 [2] it was 4.07; with HT-29, 4.10; with A549, 4.08; in the experiment on 8505C, 4.06.

On to `CC1(C)CC[C@]2(C(=O)O)CC[C@]3(C)[C@H](C(=O)C=C4[C@@]5(C)C=C(C#N)C(=O)C(C)(C)[C@@H]5CC[C@]43C)[C@@H]2C1` [BARDOXOLONE], for which, in the experiment on MCF7 [3], the pEC50 is 6.80.

Turning to `C=C1C[C@]2(C)[C@H]3C(=O)C=C4[C@@H]5[C@@H](C)[C@H](C)CC[C@]5(C(=O)OC)CC[C@@]4(C)[C@]3(C)CC[C@H]2C(C)(C)C1=O`, the pEC50 in experiment [1] was 5.82; in the experiment with MCF7 [2] it was 5.33; in the experiment with HT-29, 5.50; in the experiment with A549, 5.80; in the experiment on 8505C, 5.79.

As for `C=C1C[C@]2(C)[C@H]3C(=O)C=C4[C@@H]5C[C@@](C)(C(=O)OC)CC[C@]5(C)CC[C@@]4(C)[C@]3(C)CC[C@H]2C(C)(C)C1=O`, the pEC50 is under 4.52 in experiment [1]; 6.13 in the experiment on MCF7 [2]; under 4.52 with HT-29; under 4.52 in the experiment on A549; under 4.52 in the experiment with 8505C.

For the compound `COC(=O)[C@]12CCC(C)(C)C[C@H]1C1=CC(=O)[C@@H]3[C@@]4(C)CC(Br)(Br)C(=O)C(C)(C)[C@@H]4CC[C@@]3(C)[C@]1(C)CC2`, the result with 518A2, in the experiment with MCF7 [2], in the experiment on HT-29, in the experiment with A549 and with 8505C was Active.

Take `COC(=O)[C@@]1(C)CC[C@]2(C)CC[C@]3(C)C(=CC(=O)[C@@H]4[C@@]5(C)CC[C@H](O)C(C)(C)[C@@H]5CC[C@]43C)[C@@H]2C1`: the pEC50 (in experiment [1]; with MCF7 [2]; in the experiment on HT-29; with A549; with 8505C) was under 4.52 in each case.

`COC(=O)[C@]12CCC(C)(C)C[C@H]1C1=CC[C@@H]3[C@@]4(C)CC[C@H](O)C(C)(C)[C@@H]4CC[C@@]3(C)[C@]1(C)CC2` [METHYL OLEANOLATE]: the negative logarithm of the EC50 (pEC50) (in experiment [1]; with MCF7 [2]; with HT-29) was under 4.52 in each case.

Values taken from ChEMBL document CHEMBL3612031, “Incorporation of a Michael acceptor enhances the antitumor activity of triterpenoic acids” (Eur J Med Chem, 2015).
